In ChEMBL document CHEMBL3091314, “Synthesis, cytotoxic evaluation and molecular docking study of 2-alkylthio-4-(2,3,4-trimethoxyphenyl)-5-aryl-thiazoles as tubulin polymerization inhibitors” (Bioorg Med Chem, 2013):
Calls of active or inactive are those of the source. The rule behind the calls is not given here.

How the values were obtained:
NIH3T3 [1] = assay: Cell cycle arrest in mouse NIH/3T3 cells assessed as accumulation at G2/M phase at 25 uM after 24 hrs using propidium iodide staining by flow cytometric analysis (reference value: 35.70%); format: cell-based; conditions: nih3t3, 24 h
Method in brief: (§1)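 NIH-3T3 cells treated with 25 or 50 µM for 24 h. Collected by centrifugation, fixed in 75% ethanol at 4 °C for 0.5 h, then resuspended in PBS with 0.1% Triton X-100, 10 µg/mL propidium iodide and 100 µg/mL RNase A at 37 °C for 0.5 h. DNA content read on a FACSCalibur flow cytometer. CA-4 (0.05 µM) served as positive control.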

Ovis aries = species: Ovis aries; assay: Inhibition of sheep brain tubulin polymerization at 10 uM after 15 mins
Method in brief: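 Purified tubulin (12 µM) preincubated 15 min with compound at 10 µM final in PEM buffer (100 mM PIPES pH 6.9, 1 mM MgSO4, 1 mM EGTA), then cooled to 0 °C. GTP added to 1 mM final; assembly started by warming from 0 to 37 °C and followed by absorbance at 350 nm. Duplicate experiments; CA-4 as positive control.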

MCF7 = assay: Cytotoxicity against human MCF7 cells after 48 hrs by MTT assay; format: functional, cell-based; conditions: MCF7, 48 h
Method in brief: (§2)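 Cells grown in RPMI-1640 with 10% heat-inactivated FBS, penicillin and streptomycin, seeded at 8000–10,000 viable cells/well and left 48 h to attach. Exposed to 0.001–100 µM compound (DMSO final <0.1%) for 24 or 48 h depending on cell line. MTT (5 mg/ml in PBS) added for 4 h at 37 °C, formazan dissolved in DMSO, absorbance read at 550 nm against 690 nm. Triplicates; IC50 by nonlinear regression, mean ± SD.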

NIH3T3 [2] = assay: Cell cycle arrest in mouse NIH/3T3 cells assessed as accumulation at S phase at 50 uM after 24 hrs using propidium iodide staining by flow cytometric analysis (reference value: 24.39%); format: cell-based; conditions: nih3t3, 24 h; method in brief: as §1
NIH3T3 [3] = assay: Cytotoxicity against mouse NIH/3T3 cells after 48 hrs by MTT assay; format: cell-based; conditions: NIH3T3, 48 h; method in brief: as §2
HT-29 = assay: Cytotoxicity against human HT-29 cells after 48 hrs by MTT assay; format: functional, cell-based; conditions: HT-29, 48 h; method in brief: as §2
AGS = assay: Cytotoxicity against human AGS cells after 48 hrs by MTT assay; format: functional, cell-based; method in brief: as §2
NIH3T3 [4] = assay: Cell cycle arrest in mouse NIH/3T3 cells assessed as accumulation at G0/G1 phase at 25 uM after 24 hrs using propidium iodide staining by flow cytometric analysis (reference value: 39.91%); format: cell-based; conditions: nih3t3, 24 h; method in brief: as §1
NIH3T3 [5] = assay: Cell cycle arrest in mouse NIH/3T3 cells assessed as accumulation at S phase at 25 uM after 24 hrs using propidium iodide staining by flow cytometric analysis (reference value: 24.39%); format: cell-based; conditions: nih3t3, 24 h; method in brief: as §1
NIH3T3 [6] = assay: Cell cycle arrest in mouse NIH/3T3 cells assessed as accumulation at G0/G1 phase at 50 uM after 24 hrs using propidium iodide staining by flow cytometric analysis (reference value: 39.91%); format: cell-based; conditions: nih3t3, 24 h; method in brief: as §1
NIH3T3 [7] = assay: Cell cycle arrest in mouse NIH/3T3 cells assessed as accumulation at G2/M phase at 50 uM after 24 hrs using propidium iodide staining by flow cytometric analysis (reference value: 35.70%); format: cell-based; conditions: nih3t3, 24 h; method in brief: as §1

Row | Activity (NIH3T3 [1]) | tubulin polymerization inhibition (active/inactive) (Ovis aries) | Activity (NIH3T3 [2]) | Activity (NIH3T3 [4]) | Activity (NIH3T3 [5]) | Activity (NIH3T3 [6]) | Activity (NIH3T3 [7]) | SMILES | IC50 (MCF7) | IC50 (NIH3T3 [3]) | IC50 (HT-29) | IC50 (AGS)
1 | 37.64% | Active | 26.67% | 34.24% | 28.12% | 15.92% | 57.41% | COc1ccc(-c2nc(SCc3ccccc3)sc2-c2ccc(Cl)cc2)c(OC)c1OC | 12.6 µM | 20.5 µM | 8.9 µM | 15.8 µM
2 |  |  |  |  |  |  |  | COc1ccc(-c2nc(SCc3ccccc3)sc2-c2ccccc2)c(OC)c1OC | 27.3 µM | 56.5 µM | 46 µM | 38.5 µM
3 |  | Active |  |  |  |  |  | COc1ccc(-c2nc(SCc3ccccc3)sc2-c2ccc(F)cc2)c(OC)c1OC | 18.5 µM | 41.5 µM | 18.5 µM | 18.1 µM
4 |  | Active |  |  |  |  |  | COc1ccc(-c2nc(SCc3ccccc3)sc2-c2ccc([N+](=O)[O-])cc2)c(OC)c1OC | 11 µM | 16.3 µM | 33.8 µM | 13.8 µM
5 |  |  |  |  |  |  |  | COc1ccc(-c2nc(SC)sc2-c2ccc(Cl)cc2)c(OC)c1OC |  | 95.7 µM | > 100 µM | > 100 µM
6 |  |  |  |  |  |  |  | COc1ccc(-c2nc(SC)sc2-c2ccc([N+](=O)[O-])cc2)c(OC)c1OC |  | > 100 µM | 45.3 µM | > 100 µM
7 |  |  |  |  |  |  |  | COc1ccc(-c2nc(SC)sc2-c2ccccc2)c(OC)c1OC |  | 22.1 µM | 77.9 µM | 27.2 µM
8 |  |  |  |  |  |  |  | COc1ccc(-c2nc(SC)sc2-c2ccc(F)cc2)c(OC)c1OC |  | 42.1 µM | 80.3 µM | 97.8 µM

Row | SMILES | Activity (NIH3T3 [1]) | tubulin polymerization inhibition (active/inactive) (Ovis aries) | Activity (NIH3T3 [2]) | Activity (NIH3T3 [4]) | Activity (NIH3T3 [5]) | Activity (NIH3T3 [6]) | Activity (NIH3T3 [7]) | IC50 (MCF7) | IC50 (NIH3T3 [3]) | IC50 (HT-29) | IC50 (AGS)
9 | COc1ccc(/C=C\c2cc(OC)c(OC)c(OC)c2)cc1O [COMBRETASTATIN A4] |  | Active |  |  |  |  |  | 0.67 µM | 0.097 µM | 1.58 µM | 0.064 µM
